Experimental data from publication PMC10823175 (Proceedings of the National Academy of Sciences of the …, 2024).
Marks after values point to notes of the source that are not given here.

Assays:
4T1-526 mammary tumors = experiment: 4T1-526 mammary fat pad tumor growth; format: in vivo, BALB/c mice
[1] = system: MDA-MB-231, 4T1, MRC-5 cells; experiment: Western blot of c-MYC, cyclin D1 and PARP; format: cell-based; conditions: MDA-MB-231 or 4T1 cancer cells; MG-002, CR-1-31B 100 nM, DXR 0.5 µg/mL; 24 h
eIF4A1 [2] = molecular target: T1, eIF4A1 (Homo sapiens, UniProt P60842); format: binding; conditions: for RNA template selectivity of compound-induced eIF4A1 clamping: 10 µM, poly (AG)8 vs poly (UC)8 RNA
In short: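 Clamping: 1 mM AMPPNP, ΔmP versus DMSO, n = 3 ±SD. Dissociation: complexes with 1 mM ATP, 30 min RT dark, then 1,000-fold excess unlabeled poly(AG)8, polarization over time; one-phase-decay half-life, 95% CI errors.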

eIF4A1 [3] = molecular target: T1, eIF4A1; experiment: Differential scanning fluorimetry of eIF4A1; format: binding; conditions: eIF4A1 8 µM, compound 15 µM, 15 µM poly (AG)8, 1 mM AMPPNP
In short: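 His6-eIF4A1 (E. coli BL21(DE3), Ni-NTA then Q-Sepharose) at 8 µM with 15 µM test compound or DMSO. Heated 37 to 75 °C at 1 °C/min; ΔT50 from the unfolding midpoint; n = 3 ±SD.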

[4] = Plasma protein binding, human; format: in vitro ADME
[5] = Plasma protein binding, mouse; format: in vitro ADME
[6] = system: cap-dependent (FLuc) translation; experiment: In vitro translation in Krebs-2 extracts with bicistronic reporter mRNA; format: biochemical; conditions: read-out: IC50 toward inhibition of FLuc synthesis from (CAG)-FF/HCV-IRES/Ren mRNA, n = 2 ±SD
[7] = delivered IV 1 mg/kg; cited from earlier work
4T1-526 cells = experiment: Cell death of 4T1-526 cells; format: cell-based; conditions: 72h exposure at IC50 doses
[8] = system: mRNA translation in 4T1-526 cells; experiment: Puromycin incorporation in 4T1-526 cells; format: cell-based; conditions: read-out: IC50 for inhibition of mRNA translation

T1 sequence (P60842 whole entry): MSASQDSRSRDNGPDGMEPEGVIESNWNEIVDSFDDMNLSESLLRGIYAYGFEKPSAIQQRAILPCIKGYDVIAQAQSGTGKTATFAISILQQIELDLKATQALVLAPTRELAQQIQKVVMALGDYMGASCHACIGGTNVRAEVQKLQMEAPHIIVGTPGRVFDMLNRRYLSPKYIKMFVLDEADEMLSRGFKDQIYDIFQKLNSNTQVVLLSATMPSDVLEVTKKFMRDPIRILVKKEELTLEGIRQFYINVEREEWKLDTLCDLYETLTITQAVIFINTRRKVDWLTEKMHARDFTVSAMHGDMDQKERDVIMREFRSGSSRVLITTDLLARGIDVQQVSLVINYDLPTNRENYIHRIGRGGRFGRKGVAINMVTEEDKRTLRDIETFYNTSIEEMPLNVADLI

| Structure (SMILES) | primary tumor response, monotherapy versus combination (4T1-526 mammary tumors; 0.5 mg/kg MG-002 PO, 2.5 mg/kg DXR IP, every 3 d) | cleavage of PARP [1] | RNA template selectivity of compound-induced eIF4A1 clamping (eIF4A1 [2]) | transition midpoint temperature shift (ΔT50) (eIF4A1 [3]) | Plasma protein binding (% bound) Human [4] | Plasma protein binding (% bound) Mouse [5] | tumor growth after intraperitoneal or intravenous delivery (4T1-526 mammary tumors; intraperitoneal or intravenous delivery) | half-life of complexes, fold less than those formed with MG-002 (eIF4A1 [2]; poly (AG) RNA) | IC50 [6] | T1/2 (h) [7] | cell death (4T1-526 cells) | IC50 [8] |
| --- | --- | --- | --- | --- | --- | --- | --- | --- | --- | --- | --- | --- |
| COc1cccc2c1C(=O)c1c(O)c3c(c(O)c1C2=O)C[C@@](O)(C(=O)CO)C[C@@H]3O[C@H]1C[C@H](N)[C@H](O)[C@H](C)O1 [DXR, doxorubicin] | equally responsive | cleavage of PARP was observed | – | – | – | – | – | – | – | – | – | – |
| CC(/C=C/C(C)=C/[C@@H]1Cc2nc(cs2)[C@@H](C)C[C@@H](N)CC(=O)O[C@@H](C)C/C(C)=C/C=C\C(=O)O1)=C\CN(C)C [PatA, pateamine A] | – | – | stabilized binding of eIF4A1 to both polypurine and polypyrimidine RNA templates | 10 °C | – | – | – | – | – | – | – | – |
| COc1cc2c(c(OC)n1)[C@]1(O)[C@H](O)[C@H](CN(C)C)[C@@H](c3ccccc3)[C@]1(c1ccc(C#N)cc1)O2 [eFT226] | – | – | discriminated between poly (AG)8 and poly (UC)8 RNA templates | 7 °C | 79.4 ± 0.3 % bound | 73.4 ± 1.1 % bound | similarly delayed tumor growth | approximately 2.5 fold | 813 ± 91 nM | 10.9^§ h | Significant cell death | ~8 nM |
